High-throughput results: PubChem BioAssay, The Scripps Research Institute Molecular Screening Center
TAAR1 ag: agonists of human TAAR1 | Q96RJ0 | CHO RD-HGA16 TAAR1, Fluo-8 calcium fluorescence; vehicle wells 0%, saturating PEA agonist 100% | activation, % at 3 µM | 360,000 compounds, 0.99% hits;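 active = activation above the mean activation of all test compounds in the run plus 3 SD, cut at about 38% in these data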
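Test system: RD-HGA16 (CHO) cells co-expressing Gα16 and hTAAR1; dosing: one-point dosing at 3 µM (nominal); timing: 17-24 h seeding, 75 min 37 °C dye, 30 min RT; signal: kinetic Fluo-8 calcium fluorescence; read-out basis: % activation relative to PEA EC100 response; controls: DMSO and PEA EC100; replicates: n 1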
GPR7 antag: antagonists of human GPR7 (neuropeptides B/W receptor 1). P48145. GPR7-expressing cells, fluorescence antagonist assay. inhibition, % at 4.4 µM. 290,000 compounds, 1.1% hits; in the data active = inhibition above about 16%, passing the limit was not always enough;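 also: cells stimulated with the agonist NPW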
Target sequence (P48145 whole entry, looked up): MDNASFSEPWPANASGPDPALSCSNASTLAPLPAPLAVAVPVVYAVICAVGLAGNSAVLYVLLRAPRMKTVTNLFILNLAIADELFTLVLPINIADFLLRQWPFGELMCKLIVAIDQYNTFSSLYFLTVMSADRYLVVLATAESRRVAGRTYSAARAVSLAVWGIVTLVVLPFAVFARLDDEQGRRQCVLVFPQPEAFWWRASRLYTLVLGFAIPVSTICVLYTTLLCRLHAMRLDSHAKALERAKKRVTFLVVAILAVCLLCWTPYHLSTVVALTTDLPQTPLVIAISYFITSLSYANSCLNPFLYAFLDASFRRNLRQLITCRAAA
OX1R antag-1: OX1R (human) antagonism. inhibition, % at 6.6 µM. AID 485270. OX1R-expressing cells, FRET antagonist read-out. 330,000 compounds, 1.8% hits; in the data active = inhibition mostly above about 38%, no sharp cut-off; inactive = mostly below about 40%
OX1R antag-2: human HCRTR1 antagonism. O43613. CHO/OX1R cells, Fluo-8 calcium fluorescence, orexin A. inhibition, % at 5 µM. 330,000 compounds, 0.43% hits. AID 434989;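 active = inhibition above its plate's threshold, mean inhibition of all tested compounds on the plate plus 3 SD, cut at about 37% in these data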
TAAR1 antagonist: antagonists of human TAAR1; Q96RJ0; 360,000 compounds, 1.5% hits; inhibition, % at 3 µM; CHO RD-HGA16 TAAR1, Fluo-8 calcium fluorescence, antagonist; AID 624466;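 active = inhibition above a per-plate cutoff, the mean inhibition of test compounds on that plate plus 3 SD, cut at about 49% in these data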
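System: CHO RD-HGA16 cells bearing hTAAR1. Reagent: EC80 β-phenethylamine stimulus. Schedule: seeding 17-24 h prior, 75-min 37 °C, 30-min RT dye loading. Signal: Fluo-8 intracellular calcium dye fluorescence, real-time kinetic reads. Read-out: % inhibition from peak post-agonist over basal fluorescence ratio. Benchmarks: vehicle wells and EC80 agonist wells. Replicates: n of 1.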
CHO parental Ca: counter-screen: ATP calcium response change in parental CHO cells; parental CHO-K1, ATP-induced calcium, Fluo-8 fluorescence; inhibition, % at 5.6 µM; 330,000 compounds, 0.63% hits;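 active = inhibition above that plate's mean sample inhibition plus 3 SD, cut at about 26% in these data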
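Material: parental CHO cells / Compound: single nominal dose of 5.6 µM per compound / Signal: Fluo-8 fluorescence / Replicates: singlicate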
Each line names hits and unclear results; the compound was inactive in the other large screens. Sampled rows, rich in hits. Any-hit rate of the full collection: about 4.6%.

CCN1C(=O)c2cccc3c(N)ccc(c23)C1=O	TAAR1 ag 136, OX1R antag-2 58, CHO parental Ca 46
CCNc1cc(Nc2c(C)n(C)n(-c3ccccc3)c2=O)c([N+](=O)[O-])c2nonc12	none
O=C(COc1ccccc1C(=O)O)NC1CCCc2ccccc21 (centres undefined)	none
Cc1cccc(NC(=O)C2Cc3ccccc3O/C2=N\O)c1 (centres undefined)	none (no result: OX1R antag-1, OX1R antag-2, CHO parental Ca)
COc1ccccc1/C=C/C(=O)NCC(=O)N/N=C/c1ccccc1	TAAR1 ag 38
Cn1nnnc1SCC(=O)Nc1ccccc1-c1ccccc1	GPR7 antag 15.8
CCOCCn1ccc2c(OCC(=O)Nc3ccccc3OC)cccc2c1=O	TAAR1 antagonist 58 (no result: GPR7 antag)
Cc1ccccc1-c1ccc2c(c1)[C@@H]1C[C@H]3[C@@H](CN1CC2)[C@H](C)OC(C1CCCCC1)N3C (some centres undefined)	none (no result: GPR7 antag, OX1R antag-1, OX1R antag-2, CHO parental Ca)
O=C(CNC(=O)c1ccc2c(c1)OCO2)N/N=C/c1cc(Br)ccc1O	OX1R antag-1 48
CC(C)[C@H](NC(=O)C1CC1)C(=O)N1CCC[C@H]1C(=O)NCc1ccccc1	none (no result: GPR7 antag, OX1R antag-1, OX1R antag-2, CHO parental Ca)
CCOC(=O)c1ccc2c(c1)N(CC)/C(=C\C=C1/SC(=S)N(CC)C1=O)N2CC	none (no result: TAAR1 ag, OX1R antag-1, OX1R antag-2, TAAR1 antagonist, CHO parental Ca)
CC(NC(=O)C1CCCN1C(=O)OC(C)(C)C)C(=O)OCc1ccccc1 (centres undefined)	none (no result: GPR7 antag, OX1R antag-1, OX1R antag-2, CHO parental Ca)
Cc1cccc(-n2c(SCC(=O)N3CCCC3)nc3n[nH]c(C)c3c2=N)c1	OX1R antag-1 36
CC1(C)CC(=O)C(N=Nc2ccc(OC(F)F)cc2)=C(O)C1	OX1R antag-1 56
O=C(NC1CCCC1)c1ccc2nc(-c3ccco3)c(-c3ccco3)nc2c1	OX1R antag-1 63 (no result: TAAR1 ag, TAAR1 antagonist)
C[C@H]1CN([C@@H](C)CO)S(=O)(=O)c2ccc(Br)cc2O[C@@H]1CN(C)C(=O)C1CCOCC1	none (no result: GPR7 antag, OX1R antag-1, OX1R antag-2, CHO parental Ca)
CC(C)C(c1nnnn1Cc1ccco1)N1CCN(c2nc3ccccc3s2)CC1 (centres undefined)	TAAR1 antagonist 54.6
Cc1nc(N2CCN(c3ccccn3)CC2)c2c(C)c(C(=O)Nc3ccccc3F)sc2n1	none
COc1ccccc1N1C(=O)c2cccc3c(N(C)CCO)ccc(c23)C1=O	none
COc1ccc(-c2nc3ccccc3n2Cc2ccccc2)cc1	none
O=[N+]([O-])c1c(Nc2ccccn2)cc(Cl)c2nonc12	OX1R antag-1 45.0
COc1ccc(C(c2c(O)ccc3ccccc23)N2CCOCC2)c(OC)c1 (centres undefined)	OX1R antag-2 71, CHO parental Ca 68
COc1cc(OC)cc(C(=O)Nc2ccc(NC(=O)c3ccco3)c(Cl)c2)c1	GPR7 antag 25
CCCN1C(=O)c2cccc3c(N4CCCCC4)ccc(c23)C1=O	none
CCOc1cc(C)c(S(=O)(=O)Nc2ccc3cn[nH]c3c2)cc1C	CHO parental Ca 48 (no result: TAAR1 ag, TAAR1 antagonist)
O=C1Nc2ccccc2N=C(c2ccc3c(c2)OCO3)C1N(CCc1ccccc1)C(=O)CSc1ncccn1 (centres undefined)	TAAR1 ag 41 (no result: GPR7 antag, OX1R antag-1, OX1R antag-2, CHO parental Ca)
O=C(Nc1ccc(-c2csc(Nc3ccccc3)n2)cc1)c1cccc(C(F)(F)F)c1	TAAR1 antagonist 52 (no result: GPR7 antag)
CC(=O)N1CCC(C(=O)N2c3ccccc3N=C(c3ccc(C(F)(F)F)cc3)C2C(=O)NC2CCCC2)CC1 (centres undefined)	none (no result: GPR7 antag, OX1R antag-1, OX1R antag-2, CHO parental Ca)
COc1ccc(CN(C)C(=O)C(Cc2ccccc2)NC(=O)c2ccccc2)c(OC)c1OC (centres undefined)	TAAR1 antagonist 54 (no result: GPR7 antag, OX1R antag-1, OX1R antag-2, CHO parental Ca)
Cc1ccc(S(=O)(=O)NCc2cccc([N+](=O)[O-])c2)cc1	none (no result: GPR7 antag, OX1R antag-1, OX1R antag-2, CHO parental Ca)
CC(=O)Nc1cccc(NC(=O)CSc2n[nH]c(-c3ccccc3)n2)c1	OX1R antag-1 47 (no result: GPR7 antag)
CCOC(=O)C1=CCN(S(=O)(=O)c2cccc(Cl)c2)C1c1ccc(Cl)c(Cl)c1 (centres undefined)	none (no result: GPR7 antag, OX1R antag-1, OX1R antag-2, CHO parental Ca)
O=C(CSc1nnc(-c2ccccc2)n1Cc1ccco1)Nc1ccc2c(c1)OCCO2	OX1R antag-1 48
COc1ccc(NC(=O)N2CCN(c3ccc([N+](=O)[O-])cc3)CC2)cc1	none
CCN(c1ccccc1)S(=O)(=O)c1cc(C(=O)O)ccc1C	none
COC(=O)c1ccccc1NC(=O)COC(=O)Cc1ccc(S(=O)(=O)N2CCOCC2)s1	none (no result: GPR7 antag, OX1R antag-1, OX1R antag-2, CHO parental Ca)
COc1ccc2[nH]c3c(c2c1)CCN1C(=O)C(CC(=O)NCCC2=CCCCC2)C[C@H](C(=O)N2CCCCC2)[C@@]31CCc1ccccc1 (some centres undefined)	none (no result: GPR7 antag)
COc1cc(/C=N/NC(=O)Cc2ccccc2)ccc1Oc1ccc([N+](=O)[O-])cc1[N+](=O)[O-]	CHO parental Ca 29
O=C(COc1nc2ccccc2nc1N1CCOCC1)Nc1cccc(S(=O)(=O)N2CCCCC2)c1	none
O=C(c1ccc([N+](=O)[O-])s1)N1CCCc2ccccc21	OX1R antag-1 67
O=C(c1cc(COc2ccc(F)cc2Cl)on1)N1CCC(OCc2cccnc2)CC1	OX1R antag-2 45, CHO parental Ca 61
COC(=O)Cc1nnn2c1[C@@H](C)[C@@H](c1ccccc1Br)OC[C@H](C)C2	none (no result: GPR7 antag, OX1R antag-1, OX1R antag-2, CHO parental Ca)
CN(c1cccc(NC(=O)c2ccc(N(C)S(=O)(=O)c3ccccc3)cc2)c1)S(C)(=O)=O	OX1R antag-2 67, TAAR1 antagonist 63, CHO parental Ca 62
COc1ccccc1Nc1ncccc1[N+](=O)[O-]	none
